Data reported in ChEMBL document CHEMBL3627702, “Navigating CYP1A Induction and Arylhydrocarbon Receptor Agonism in Drug Discovery. A Case History with S1P1 Agonists” (J Med Chem, 2015).

What was measured:
[1] = Lipophilicity, log D of the compound at pH 7.4; assay type: physicochemical; conditions: buffer
[2] = Dissociation constant, pKa of the compound; assay type: physicochemical
CYP1A1 [3] = experiment: Induction of CYP1A1 mRNA expression in Sprague-Dawley rat hepatic microsomes at 22 mg/kg, po QD for 4 days relative to control; assay type: ADME, organism-based, Liver; conditions: read-out: FC
Method in brief: (§1)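 Male CD rats (226–325 g, n = 3) were dosed by oral gavage once daily for 4 days as a 1% w/v aqueous methylcellulose suspension (3–6 mg/mL, 5 mL/kg). At the end of the study, a left lateral liver lobe section was placed in RNALater and homogenised in TRIzol. RNA was purified, DNase-treated and converted to cDNA, and Cyp1a1 was read on low-density TaqMan arrays.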

CYP1A2 [4] = experiment: Induction of CYP1A2 mRNA expression in Sprague-Dawley rat hepatic microsomes at 22 mg/kg, po QD for 4 days relative to control; assay type: ADME, organism-based, Liver; conditions: read-out: FC
[5] = Cmax in Sprague-Dawley rat at 22 mg/kg, po QD measured on day 1; assay type: ADME, organism-based; design: dose 22 mg/kg, route oral; conditions: in vivo
Method in brief: (§2)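 Male CD rats (226−325 g), n = 3, given the compound once daily by oral gavage for 4 days. Vehicle was 1% (w/v) methylcellulose aq suspension at 3−6 mg/mL, dosed at 5 mL/kg (target 15−30 mg/kg). Tail vein blood was taken on days 1 and 4 up to 24 h postdose. Blood was diluted 1:1 with water, extracted by acetonitrile protein precipitation and analysed by LC−MS/MS against calibration standards in diluted blood.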

[6] = Cmax in Sprague-Dawley rat at 22 mg/kg, po QD measured on day 4; assay type: ADME, organism-based; design: dose 22 mg/kg, route oral; conditions: in vivo; method in brief: as §2
[7] = AUC in Sprague-Dawley rat at 22 mg/kg, po QD measured on day 1; assay type: ADME, organism-based; conditions: in vivo; method in brief: as §2
[8] = AUC in Sprague-Dawley rat at 22 mg/kg, po QD measured on day 4; assay type: ADME, organism-based; conditions: in vivo; method in brief: as §2
Rattus norvegicus [9] = experiment: Dose normalized AUC in Sprague-Dawley rat at 22 mg/kg, po QD measured on day 1; assay type: ADME, organism-based; conditions: in vivo; method in brief: as §2
Rattus norvegicus [10] = experiment: Dose normalized AUC in Sprague-Dawley rat at 22 mg/kg, po QD measured on day 4; assay type: ADME, organism-based; conditions: in vivo; method in brief: as §2
CYP1A1 [11] = experiment: Induction of CYP1A1 mRNA expression in Sprague-Dawley rat hepatic microsomes at 17 mg/kg, po QD for 4 days relative to control; assay type: ADME, organism-based, Liver; conditions: read-out: FC; method in brief: as §1
CYP1A2 [12] = experiment: Induction of CYP1A2 mRNA expression in Sprague-Dawley rat hepatic microsomes at 17 mg/kg, po QD for 4 days relative to control; assay type: ADME, organism-based, Liver; conditions: read-out: FC
[13] = Cmax in Sprague-Dawley rat at 17 mg/kg, po QD measured on day 1; assay type: ADME, organism-based; design: dose 17 mg/kg, route oral; conditions: in vivo; method in brief: as §2
[14] = Cmax in Sprague-Dawley rat at 17 mg/kg, po QD measured on day 4; assay type: ADME, organism-based; design: dose 17 mg/kg, route oral; conditions: in vivo; method in brief: as §2
[15] = AUC in Sprague-Dawley rat at 17 mg/kg, po QD measured on day 1; assay type: ADME, organism-based; conditions: in vivo; method in brief: as §2
[16] = AUC in Sprague-Dawley rat at 17 mg/kg, po QD measured on day 4; assay type: ADME, organism-based; conditions: in vivo; method in brief: as §2
Rattus norvegicus [17] = experiment: Dose normalized AUC in Sprague-Dawley rat at 17 mg/kg, po QD measured on day 1; assay type: ADME, organism-based; conditions: in vivo; method in brief: as §2
Rattus norvegicus [18] = experiment: Dose normalized AUC in Sprague-Dawley rat at 17 mg/kg, po QD measured on day 4; assay type: ADME, organism-based; conditions: in vivo; method in brief: as §2

Row | logD [1] | pKa [2] | fold induction at 96 h (CYP1A1 [3]) | fold induction at 96 h (CYP1A2 [4]) | Cmax [5] [ng/mL] | Cmax [6] [ng/mL] | AUC [7] [ng·h/mL] | AUC [8] [ng·h/mL] | AUC/dose (Rattus norvegicus [9]) [kg·min/L] | AUC/dose (Rattus norvegicus [10]) [kg·min/L] | fold induction at 96 h (CYP1A1 [11]) | fold induction at 96 h (CYP1A2 [12]) | Cmax [13] [ng/mL] | Cmax [14] [ng/mL] | AUC [15] [ng·h/mL] | AUC [16] [ng·h/mL] | AUC/dose (Rattus norvegicus [17]) [kg·min/L] | AUC/dose (Rattus norvegicus [18]) [kg·min/L] | SMILES
1 | 2.84 | 7.3 | 7 | 3 | 2100 | 2730 | 24300 | 28800 | 66 | 79 |  |  |  |  |  |  |  |  | Cc1c(-c2noc(-c3cnc(OC(C)C)c(C#N)c3)n2)ccc2c1CCN(C(CO)CO)C2
2 | 2.15 |  |  |  |  |  |  |  |  |  | 0.9 | 2 | 1610 | 2170 | 12900 | 16800 | 46 | 59 | Cc1c(-c2noc(-c3ccc(OC(C)C)c(C#N)c3)n2)cnc2c1CCN(C(CO)CO)C2
